We go through seven molecules from ChEMBL document CHEMBL1144710, “epigenetic multiple ligands: mixed histone/protein methyltransferase, acetyltransferase, and class III deacetylase (sirtuin) inhibitors” (J Med Chem, 2008).

In assay [1] the test system is U-937. Put plainly: Inhibition of human p300/CBP in U937 cells at 50 uM assessed as histone H3 acetylation. It counts as cell-based. The gist of the method:
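Source was U937 nuclear extract (10 µg per assay) as p300/CBP HAT, with histone H3 substrate and compound at 50 µM or DMSO control for 90 min. Acetyl-H3 detected by indirect ELISA, quantified against acetylated H3 peptide standard curves, […].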

Assay [2] concerns the target T1, Histone-lysine N-methyltransferase SETD7 (Homo sapiens) (UniProt Q8WTS6).
T1 sequence (whole entry): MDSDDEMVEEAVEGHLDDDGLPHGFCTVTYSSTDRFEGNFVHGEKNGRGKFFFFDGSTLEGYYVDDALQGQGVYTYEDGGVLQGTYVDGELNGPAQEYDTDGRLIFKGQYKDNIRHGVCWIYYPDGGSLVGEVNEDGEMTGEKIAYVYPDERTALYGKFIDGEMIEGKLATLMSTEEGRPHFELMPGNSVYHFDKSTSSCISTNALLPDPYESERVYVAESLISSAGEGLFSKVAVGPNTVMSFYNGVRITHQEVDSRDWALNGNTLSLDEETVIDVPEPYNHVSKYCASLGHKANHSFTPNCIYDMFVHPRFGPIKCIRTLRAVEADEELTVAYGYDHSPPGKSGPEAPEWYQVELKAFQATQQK
Put plainly: Inhibition of human recombinant SET7 assessed as histone H3 protein methylation at 100 uM. The gist of the method: (§1)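 Recombinant enzymes (0.2 µg) with substrate (0.5 µg: Npl3p for PRMT1, PABP1 for CARM1, histone H3 for SET7), 0.5 µM [3H]AdoMet and 100 µM compound in PBS pH 7.4 with 3.3% v/v DMSO, 90 min at 30 °C. Products separated by 10% SDS-PAGE, transferred to PVDF, detected by fluorography on film overnight.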

The target of assay [3] is T2, Histone-arginine methyltransferase CARM1 (Homo sapiens) (UniProt Q86X55).
T2 sequence (whole entry): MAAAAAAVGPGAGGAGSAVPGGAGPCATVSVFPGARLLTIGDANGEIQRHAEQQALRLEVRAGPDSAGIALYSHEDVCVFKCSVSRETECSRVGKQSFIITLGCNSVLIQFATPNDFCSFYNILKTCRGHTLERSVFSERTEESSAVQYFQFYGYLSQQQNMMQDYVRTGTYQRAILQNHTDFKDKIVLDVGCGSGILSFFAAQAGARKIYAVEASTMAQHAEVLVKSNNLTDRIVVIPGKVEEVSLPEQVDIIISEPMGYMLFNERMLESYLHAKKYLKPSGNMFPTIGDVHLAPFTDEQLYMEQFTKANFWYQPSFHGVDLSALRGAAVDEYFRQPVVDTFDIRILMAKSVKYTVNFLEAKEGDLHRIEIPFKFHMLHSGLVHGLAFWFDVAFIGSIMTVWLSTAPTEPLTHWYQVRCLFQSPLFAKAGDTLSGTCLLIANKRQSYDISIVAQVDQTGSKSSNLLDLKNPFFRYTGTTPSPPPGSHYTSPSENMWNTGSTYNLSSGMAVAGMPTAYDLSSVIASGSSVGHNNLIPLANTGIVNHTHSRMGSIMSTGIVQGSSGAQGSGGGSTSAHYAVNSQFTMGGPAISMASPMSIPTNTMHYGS
Put plainly: Inhibition of human recombinant CARM1 assessed as poly(A) binding protein 1 methylation at 100 uM. An outline of the steps:
as §1

Assay [4] has as its target T3, NAD-dependent protein deacetylase sirtuin-2 (Homo sapiens) (UniProt Q8IXJ6).
T3 sequence (whole entry): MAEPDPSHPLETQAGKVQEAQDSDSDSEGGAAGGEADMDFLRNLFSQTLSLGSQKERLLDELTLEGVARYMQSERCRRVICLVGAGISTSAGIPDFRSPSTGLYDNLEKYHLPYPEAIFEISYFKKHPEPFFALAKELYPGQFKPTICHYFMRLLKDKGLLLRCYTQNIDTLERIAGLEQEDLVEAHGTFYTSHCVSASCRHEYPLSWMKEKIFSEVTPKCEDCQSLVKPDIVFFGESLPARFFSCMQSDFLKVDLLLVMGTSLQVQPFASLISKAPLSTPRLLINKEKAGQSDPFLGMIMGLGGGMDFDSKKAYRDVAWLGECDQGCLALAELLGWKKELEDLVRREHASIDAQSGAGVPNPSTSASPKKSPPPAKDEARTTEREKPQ
Description: Inhibition of human SIRT2 at 25 uM. The gist of the method:
(§2)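 Fluorescent two-stage assay. SIRT1 (1 U/well) or SIRT2 (5 U/well) with Fluor de Lys-SIRT1/2 substrate, NAD+ and compound at 25 µM, 37 °C for 2 h. Developer II containing nicotinamide then stopped the reaction and generated signal, read at ex 360/em 460 nm.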

Assay [5] deals with U-937. Put plainly: Inhibition of histone H4R3 methylation in human U937 cells at 50 uM after 24 hrs. It counts as functional, cell-based. An outline of the steps:
(§3)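 U937 cells treated at 50 µM for 24 h. Histones extracted with Triton buffer, then 0.2 M HCl overnight at 4 °C. 3–10 µg run on 15% SDS-PAGE and immunoblotted with anti-monomethyl-H3K4, monomethyl-H4R3 or dimethyl-H3R17 (1:500, overnight 4 °C), ECL detection. Loading controls: total H4 (H3K4), Ponceau Red (Arg marks).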

For assay [6], the target named is T4, NAD-dependent protein deacetylase sirtuin-1 (Homo sapiens) (UniProt Q96EB6).
T4 sequence (whole entry): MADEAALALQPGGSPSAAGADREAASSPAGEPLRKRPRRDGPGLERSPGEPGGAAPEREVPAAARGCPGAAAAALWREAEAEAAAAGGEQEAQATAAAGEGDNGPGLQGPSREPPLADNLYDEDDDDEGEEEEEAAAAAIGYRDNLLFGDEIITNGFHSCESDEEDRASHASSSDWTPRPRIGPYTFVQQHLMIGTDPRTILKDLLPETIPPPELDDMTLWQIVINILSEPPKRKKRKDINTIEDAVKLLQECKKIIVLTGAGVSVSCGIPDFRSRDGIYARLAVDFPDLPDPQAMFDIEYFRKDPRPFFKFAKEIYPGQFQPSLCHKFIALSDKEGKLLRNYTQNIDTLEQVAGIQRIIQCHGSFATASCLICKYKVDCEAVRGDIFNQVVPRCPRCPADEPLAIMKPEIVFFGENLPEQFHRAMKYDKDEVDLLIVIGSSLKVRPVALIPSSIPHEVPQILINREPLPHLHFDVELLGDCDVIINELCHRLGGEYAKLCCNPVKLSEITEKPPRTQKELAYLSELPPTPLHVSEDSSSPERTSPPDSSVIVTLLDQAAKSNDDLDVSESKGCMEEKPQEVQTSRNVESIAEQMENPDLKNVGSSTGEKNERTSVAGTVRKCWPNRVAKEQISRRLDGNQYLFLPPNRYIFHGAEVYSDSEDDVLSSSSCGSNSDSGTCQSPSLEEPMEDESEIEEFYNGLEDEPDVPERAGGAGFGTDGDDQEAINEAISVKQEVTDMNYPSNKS
Description: Inhibition of human SIRT1 at 25 uM. An outline of the steps: as §2

The target in the next assay is RmtA (Emericella nidulans, UniProt Q5VLE3). Description: Inhibition of Aspergillus nidulans RmtA. An outline of the steps: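 Enzyme was GST-RmtA fusion expressed in E. coli BL21 and glutathione-affinity purified (500 ng), preincubated with compound for 15 min at room temperature. Then 20 µg chicken erythrocyte core histones and 0.55 µCi [3H]AdoMet were added, 30 min at 30 °C. Stopped with 25% TCA, filtered, counted by liquid scintillation.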
Chain of RmtA (Q5VLE3 whole entry, the tested form may be a part): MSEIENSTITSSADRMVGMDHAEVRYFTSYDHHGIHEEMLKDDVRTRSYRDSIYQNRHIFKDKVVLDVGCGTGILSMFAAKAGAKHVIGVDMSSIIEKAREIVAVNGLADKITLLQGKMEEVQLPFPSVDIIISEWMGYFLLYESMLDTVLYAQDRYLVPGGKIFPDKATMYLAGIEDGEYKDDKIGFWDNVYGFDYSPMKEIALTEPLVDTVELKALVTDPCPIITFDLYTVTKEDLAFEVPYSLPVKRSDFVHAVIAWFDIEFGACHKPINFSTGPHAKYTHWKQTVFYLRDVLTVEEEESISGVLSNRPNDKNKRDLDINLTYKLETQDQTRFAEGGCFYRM

Assay [7] addresses Protein arginine N-methyltransferase 1 (Homo sapiens) (UniProt Q99873). Put plainly: Inhibition of human recombinant PRMT1 assessed as histone H4 methylation at 50 uM.
For assay [8], the system named is U-937. Put plainly: Inhibition of histone H3R17 methylation in human U937 cells at 50 uM after 24 hrs. Type of assay: functional, cell-based. The gist of the method: as §3
Assay [9] has as its system U-937. Put plainly: Induction of granulocytic differentiation in human U937 cells assessed as CD11c expression at 1 uM after 30 hrs. It counts as functional. The following applies: 5 uM, in the assay text read “at 5 uM” for “at 1 uM”. An outline of the steps:
(§4)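 U937 cells treated for 30 h, then stained with PE-conjugated CD11c (PE mouse IgG1 as control) for 30 min at 4 °C in the dark and resuspended in PBS with PI (0.25 µg/mL). Read-out is percent CD11c-positive/PI-negative cells, with dead PI-positive cells excluded. Coloured compounds limited the top dose to 5 µM or lower.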

The target in assay [10] is Protein arginine N-methyltransferase 1 (Homo sapiens) (UniProt Q99873). Description: Inhibition of human recombinant PRMT1 assessed as nuclear ribonucleoprotein Npl3p methylation at 100 uM. An outline of the steps: as §1
Chain of Protein arginine N-methyltransferase 1 (Homo sapiens) (Q99873 whole entry, looked up): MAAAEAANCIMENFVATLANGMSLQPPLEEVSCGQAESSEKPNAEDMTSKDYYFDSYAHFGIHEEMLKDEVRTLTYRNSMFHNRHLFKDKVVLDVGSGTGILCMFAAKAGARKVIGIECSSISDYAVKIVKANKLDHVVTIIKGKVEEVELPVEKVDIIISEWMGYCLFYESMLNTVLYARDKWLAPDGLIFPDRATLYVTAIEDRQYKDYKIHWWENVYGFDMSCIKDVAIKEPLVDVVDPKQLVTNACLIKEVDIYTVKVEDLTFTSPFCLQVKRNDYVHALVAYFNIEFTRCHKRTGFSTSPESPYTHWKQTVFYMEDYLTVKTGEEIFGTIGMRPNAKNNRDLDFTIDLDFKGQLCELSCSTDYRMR
The subject of assay [11] is U-937. Put plainly: Inhibition of histone H3K4 methylation in human U937 cells at 50 uM after 24 hrs. It counts as functional, cell-based. An outline of the steps: as §3
Assay [12] deals with U-937. Put plainly: Induction of granulocytic differentiation in human U937 cells assessed as CD11c expression at 5 uM after 30 hrs. It counts as functional. An outline of the steps:
as §4

Assay [13] has as its system U-937. Description: Cell cycle arrest in human U937 cells assessed as accumulation at S phase at 25 uM after 30 hrs. Type of assay: functional, cell-based. The gist of the method: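 U937 cells in RPMI with 10% fetal calf serum, HEPES and glutamine, kept at 200000 cells/mL; treated at 25 µM for 30 h, then the distribution across cell cycle phases was analysed.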
The test system of assay [14] is U-937. Put plainly: Induction of apoptosis in human U937 cells at 25 uM after 30 hrs. It counts as functional. The gist of the method: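 Apoptosis read as caspase 3 activation by FACS, in U937 cells (RPMI, 10% fetal calf serum, 200000 cells/mL) exposed to 25 µM for 30 h.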

Molecules are shown by their SMILES. Activity calls are given as the source filed them. Unless noted, the calls are words filed in the database; no cut-off is given here.

As usually defined, the inhibition is the percentage by which the read-out fell short of the control. As a reminder, the IC50 is the midpoint of a concentration-inhibition curve. A lower IC50 goes with higher potency. Take `O=C(Nc1cccc(NC(=O)c2cc(Br)c(O)c(Br)c2)c1)c1cc(Br)c(O)c(Br)c1`: the inhibition in the assay on U-937 [1] worked out at 83%; in [4], 0%; in assay [6], 2%; in assay [7], 86%. Besides, the outcome (in assay [2]; in assay [3]; in the assay with U-937 [5]; in the assay with U-937 [8]; in assay [10]) was Active. Further, half-maximal inhibition against RmtA (IC50) was put at 61.4 µM. Also, the outcome in the assay on U-937 [9] was inactive.
On to `O=C(/C=C/c1ccc(O)c(Br)c1)/C=C/c1cc(Br)c(O)c(Br)c1`, for which the outcome with U-937 [11] was inactive. Further, the inhibition stood at 62% in the assay with U-937 [1], 65% in [4], 60% in [6] and 17% in [7]. Further, the result (in assay [2]; in assay [3]; in the assay with U-937 [5]; in the assay with U-937 [8]; with U-937 [13]; in assay [10]) was Active. Further, the Activity in the assay on U-937 [12] stood at 68.1%; with U-937 [14] it was 1%. This molecule came in with an IC50 on RmtA of 40 µM.
For the molecule `O=C(Nc1cc(Br)c(O)c(Br)c1)c1cccc(C(=O)Nc2cc(Br)c(O)c(Br)c2)c1`, the inhibition in the assay with U-937 [1] was 81%; in [4] it was 9%; in assay [6] it was 13%; in assay [7], 38%. Also, the outcome (in assay [2]; in assay [3]; in the assay with U-937 [5]; in the assay on U-937 [8]; in assay [10]) was Active. Also, the IC50 at RmtA came to 13.8 µM. Besides, the outcome in the assay on U-937 [9] was inactive.
Regarding `O=C(/C=C/c1cc(Br)c(O)c(Br)c1)c1ccc(C(=O)/C=C/c2cc(Br)c(O)c(Br)c2)cc1`, the inhibition stood at 0% in the assay on U-937 [1], 56% in assay [4], 45% in assay [6] and 31% in assay [7]. In addition, the outcome (in [2]; in assay [3]; in the assay with U-937 [5]; in the assay with U-937 [8]; in assay [10]) was Active. For the same molecule, the IC50 at RmtA came to 37 µM. In addition, in the assay on U-937 [9], the outcome was inactive.
With `O=C(/C=C/c1cc(Br)c(O)c(Br)c1)CC(=O)/C=C/c1cc(Br)c(O)c(Br)c1`, the inhibition with U-937 [1] was determined as 58%; in assay [4], 61%; in [6] it was 52%; in assay [7], 70%. Moreover, the outcome (in assay [2]; in [3]; in the assay on U-937 [5]; in the assay on U-937 [8]; with U-937 [13]; in assay [10]) was Active. Also, the Activity in the assay with U-937 [12] is 33%; with U-937 [14], 10.5%. For the same molecule, the 50% inhibitory concentration (IC50) against RmtA is 48 µM.
As for `CC(NC(=O)c1ccccc1/N=C/c1c(O)ccc2ccccc12)c1ccccc1` (configuration not stated) [SIRTINOL], the Activity with U-937 [12] and with U-937 [14] was 7.5% in each case.
Turning to `O=C(/C=C/c1ccc(O)c(Br)c1)c1cc(Br)c(O)c(Br)c1`, the result in the assay on U-937 [11], in the assay with U-937 [5] and in the assay on U-937 [8] was Active. Also, the inhibition was 0% with U-937 [1], 38% in [4], 35% in [6] and 36% in assay [7]. The outcome in assay [3] and in assay [10] was inactive. This molecule also returned an IC50 at RmtA of 40 µM.
